Experimental data reported in ChEMBL document CHEMBL2346661, “Improved guanide compounds which bind the CXCR4 co-receptor and inhibit HIV-1 infection” (Bioorg Med Chem Lett, 2013).
Activity calls are given as the source filed them. The rule behind the calls is not given here.

Tests used:
[1] = target: T1, C-X-C chemokine receptor type 4 (Homo sapiens, UniProt P61073); assay: Inhibition of anti-CXCR4 mAb-44708 binding to CXCR4 in human H9 cells at 3 uM incubated for 20 mins prior to mAb-44708 addition measured after 1 hr by flow cytometric analysis; type: cell-based
Summary of the method: (§1)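 H9 cells pre-incubated at 4°C with […] compound in PBS/BSA/azide, then stained with anti-CXCR4 mAb 12G5, 44708, 44716 or 44717 at 1 μg/ml for 1 h. Detection with Alexa 488 anti-mouse IgG, then 2% paraformaldehyde fixation. Flow cytometry on 10,000 events; % inhibition from median fluorescence intensity.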

H9 = assay: Cytotoxicity against human H9 cells up to 4 uM after 72 hrs by MTS assay; type: cell-based; conditions: h9, 72 h
Summary of the method: (§2)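 Cultures of TZM-bl, H9, or PHA blasts exposed to compound at concentrations up to 4 μM; MTS dye reduction measured at 72 h.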

[2] = tested on: Human immunodeficiency virus 1; assay: Antiviral activity against R5 tropic HIV1 infected in human TZM-bl cells; type: functional, organism-based
[3] = target: T1, C-X-C chemokine receptor type 4; assay: Inhibition of anti-CXCR4 mAb-44716 binding to CXCR4 in human H9 cells at 1 uM incubated for 20 mins prior to mAbs-44716 addition measured after 1 hr by flow cytometric analysis; type: cell-based
Summary of the method: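 H9 cells held 20 min at 4°C with […] compound in PBS/BSA/azide. Anti-CXCR4 mAb 44716 or an isotype control (anti-ricin RAC18) then added to 1 μg/ml for 1 h at 4°C. Washed, stained with Alexa 488 anti-mouse IgG for 1 h at 4°C, then fixed in 2% paraformaldehyde. Flow cytometry on 10,000 events; % inhibition from median fluorescence intensity.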

[4] = target: T1, C-X-C chemokine receptor type 4; assay: Inhibition of anti-CXCR4 mAb-12G5 binding to CXCR4 in PHA-induced human T cells at 0.1 to 10 uM incubated for 20 mins prior to mAbs-12G5 addition measured after 1 hr by flow cytometric analysis; type: cell-based; conditions: T-cell
Summary of the method: (§3)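 H9 cells or primary PHA-induced T-cell blasts pre-incubated 20 min at 4°C with a range of compound concentrations in PBS/1% BSA/0.01% sodium azide. mAb 12G5 (anti-CXCR4) or Sim.2 (anti-CD4) then added to 1 μg/ml for 1 h at 4°C. Detection with Alexa Fluor 488 goat anti-mouse IgG at 2 μg/ml for 1 h, then 2% paraformaldehyde fixation. Flow cytometry on 10,000 events; % inhibition from median fluorescence intensity against no-drug and no-Ab controls.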

[5] = Cytotoxicity against human TZM-bl cells up to 4 uM after 72 hrs by MTS assay; type: cell-based; summary of the method: as §2
MDA-MB-231 = assay: Cytotoxicity against human MDA-MB-231 cells expressing CXCR4 after 48 to 72 hrs by MTS assay; type: cell-based
Summary of the method: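 MDA-MB-231 breast cancer cells (CXCR4-expressing) exposed to compound for 48 to 72 h; viability by MTS dye reduction (CellTiter 96 Aqueous non-radioactive proliferation assay), run per manufacturer's protocol.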

[6] = tested on: Human immunodeficiency virus 1; assay: Antiviral activity against X4 tropic HIV1 isolate 92-HT-599 infected in human TZM-bl cells assessed as neutralization of viral infectivity at 50 to 100 nM incubated 1 hr prior to viral infection measured after 72 hrs by luciferase reporter gene assay; type: functional, organism-based
[7] = target: T-cell surface glycoprotein CD4 (Homo sapiens) (UniProt P01730); assay: Inhibition of anti-CD4 mAb sim-2 binding to CD4 in PHA-induced human T cells at 0.1 to 10 uM incubated for 20 mins prior to mAb sim-2 addition measured after 1 hr by flow cytometric analysis; type: cell-based; summary of the method: as §3
[8] = target: T1, C-X-C chemokine receptor type 4; assay: Inhibition of anti-CXCR4 mAb-44716 binding to CXCR4 in human H9 cells at 3 uM incubated for 20 mins prior to mAbs-44716 addition measured after 1 hr by flow cytometric analysis; type: cell-based; summary of the method: as §1
[9] = Cytotoxicity against PHA-induced human T cells up to 4 uM after 72 hrs by MTS assay; type: cell-based; conditions: t-cell; summary of the method: as §2
[10] = target: T1, C-X-C chemokine receptor type 4; assay: Inhibition of T-140 binding to CXCR4 (unknown origin) expressed in dog Cf2Th cells incubated for 30 mins prior to T-140 addition measured after 30 mins by fluorescence assay; type: cell-based
[11] = tested on: Human immunodeficiency virus 1; assay: Antiviral activity against X4 tropic HIV1 BZ-167 infected in human TZM-bl cells assessed as neutralization of viral infectivity at 50 to 100 nM incubated 1 hr prior to viral infection measured after 72 hrs by luciferase reporter gene assay; type: functional, organism-based
[12] = tested on: Human immunodeficiency virus 1; assay: Antiviral activity against X4 tropic HIV1 NL4-3 infected in human TZM-bl cells assessed as neutralization of viral infectivity at 50 to 100 nM incubated 1 hr prior to viral infection measured after 72 hrs by luciferase reporter gene assay; type: functional, organism-based
[13] = target: T1, C-X-C chemokine receptor type 4; assay: Inhibition of anti-CXCR4 mAb-12G5 binding to CXCR4 in human H9 cells at 3 uM incubated for 20 mins prior to mAbs-12G5 addition measured after 1 hr by flow cytometric analysis; type: cell-based; summary of the method: as §1
[14] = target: T-cell surface glycoprotein CD4 (Homo sapiens) (UniProt P01730); assay: Inhibition of anti-CD4 mAb sim-2 binding to CD4 in human H9 cells at 0.1 to 10 uM incubated for 20 mins prior to mAb sim-2 addition measured after 1 hr by flow cytometric analysis; type: cell-based; summary of the method: as §3
[15] = target: T1, C-X-C chemokine receptor type 4; assay: Inhibition of anti-CXCR4 mAb-44717 binding to CXCR4 in human H9 cells at 3 uM incubated for 20 mins prior to mAb-44717 addition measured after 1 hr by flow cytometric analysis; type: cell-based; summary of the method: as §1
[16] = target: T1, C-X-C chemokine receptor type 4; assay: Inhibition of anti-CXCR4 mAb-12G5 binding to CXCR4 in human H9 cells at 0.1 to 10 uM incubated for 20 mins prior to mAbs-12G5 addition measured after 1 hr by flow cytometric analysis; type: cell-based; summary of the method: as §3
[17] = tested on: Human immunodeficiency virus 1; assay: Antiviral activity against X4 tropic HIV1 isolate 92-UG-029 infected in human TZM-bl cells assessed as neutralization of viral infectivity at 50 to 100 nM incubated 1 hr prior to viral infection measured after 72 hrs by luciferase reporter gene assay; type: functional, organism-based

T1 sequence (P61073 whole entry): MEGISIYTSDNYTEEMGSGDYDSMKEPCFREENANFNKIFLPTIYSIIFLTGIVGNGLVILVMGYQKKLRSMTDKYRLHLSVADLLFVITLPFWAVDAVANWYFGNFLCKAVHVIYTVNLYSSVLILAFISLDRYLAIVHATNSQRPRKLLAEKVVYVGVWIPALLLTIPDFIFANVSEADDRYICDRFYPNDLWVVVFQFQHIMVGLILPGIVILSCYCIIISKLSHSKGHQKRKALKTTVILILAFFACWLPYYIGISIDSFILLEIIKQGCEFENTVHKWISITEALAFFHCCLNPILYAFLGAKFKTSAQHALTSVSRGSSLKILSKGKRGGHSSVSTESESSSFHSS

Q: With `N=C(NCCCNCCCCN(CCCNC(=N)Nc1cccc2ccccc12)C(=N)Nc1cccc2ccccc12)Nc1cccc2ccccc12` as the compound, how does the inhibition [1] read?
A: Active

Q: What about the Activity (H9) of the same compound?
A: Non-toxic

Q: What about the Activity [2] of the same compound?
A: inactive

Q: And the inhibition [3]?
A: Active

Q: What about the inhibition [4] of the same compound?
A: Active

Q: What about the Activity [5] of the same compound?
A: Non-toxic

Q: What about the CC50 (MDA-MB-231) of the same compound?
A: 18 µM

Q: What about the Activity [6] of the same compound?
A: Active

Q: And the inhibition [7]?
A: inactive

Q: And the inhibition [8]?
A: Active

Q: And the Activity [9]?
A: Non-toxic

Q: And the IC50 [10]?
A: 0.04 µM

Q: And the Activity [11]?
A: Active

Q: What about the Activity [12] of the same compound?
A: Active

Q: What about the inhibition [13] of the same compound?
A: Active

Q: What about the inhibition [14] of the same compound?
A: inactive

Q: What about the inhibition [15] of the same compound?
A: Active

Q: And the inhibition [16]?
A: Active

Q: What about the Activity [17] of the same compound?
A: Active

Q: With `N=C(NCCCNCCCCN(CCCNC(=N)Nc1ccc2ccccc2c1)C(=N)Nc1ccc2ccccc2c1)Nc1ccc2ccccc2c1` as the compound, how does the Activity [2] read?
A: inactive

Q: What about the inhibition [3] of the same compound?
A: Active

Q: Which Activity [2] does the source give for `N=C(NCCCCNCCCNC(=N)Nc1ccc2ccccc2c1)Nc1ccc2ccccc2c1` here?
A: inactive

Q: For `NCCCNCCCCNCCCN`, which inhibition [1] is on record?
A: inactive

Q: What about the inhibition [4] of the same compound?
A: inactive

Q: What about the inhibition [8] of the same compound?
A: inactive

Q: And the inhibition [13]?
A: inactive

Q: What about the inhibition [15] of the same compound?
A: inactive

Q: What about the inhibition [16] of the same compound?
A: inactive

Q: With `N=C(Nc1ccccc1)N(CCCCN=C(N)Nc1ccccc1)CCCN=C(N)Nc1ccccc1` as the compound, how does the CC50 (MDA-MB-231) read?
A: 510 µM

Q: What about the IC50 [10] of the same compound?
A: 0.28 µM

Q: For `N=C(Nc1ccccc1)N(CCCCN(CCCN=C(N)Nc1ccccc1)C(N)=Nc1ccccc1)CCCNC(N)=Nc1ccccc1`, which CC50 (MDA-MB-231) is on record?
A: > 100 µM

Q: What about the IC50 [10] of the same compound?
A: 0.51 µM

Q: Which CC50 (MDA-MB-231) does the source give for `N=C(NCCCCNCCCNC(=N)Nc1ccccc1)Nc1ccccc1` here?
A: > 1000 µM

Q: What about the IC50 [10] of the same compound?
A: 0.26 µM

Q: With `N=C(NCCCCNCCCNC(=N)Nc1cccc2ccccc12)Nc1cccc2ccccc12` as the compound, how does the CC50 (MDA-MB-231) read?
A: 120 µM

Q: And the IC50 [10]?
A: 0.22 µM

Q: For `N=C(NCCCCN(CCCNC(=N)Nc1ccc2ccccc2c1)C(=N)Nc1ccc2ccccc2c1)Nc1ccc2ccccc2c1`, which IC50 [10] is on record?
A: 0.19 µM

Q: For `NC(=NCCCCN(CCCN=C(N)Nc1cccc2ccccc12)C(N)=Nc1cccc2ccccc12)Nc1cccc2ccccc12`, which IC50 [10] is on record?
A: 0.11 µM

Q: With `NC(=NCCCNCCCCN(CCCN=C(N)Nc1ccc2ccccc2c1)C(N)=Nc1ccc2ccccc2c1)Nc1ccc2ccccc2c1` as the compound, how does the CC50 (MDA-MB-231) read?
A: 15 µM

Q: And the IC50 [10]?
A: 0.093 µM

Q: With `NC(=NCCCCNCCCN=C(N)Nc1ccc2ccccc2c1)Nc1ccc2ccccc2c1` as the compound, how does the CC50 (MDA-MB-231) read?
A: 76 µM

Q: And the IC50 [10]?
A: 0.062 µM

Q: With `N=C(NCCCN(CCCCN(CCCNC(=N)Nc1ccc2ccccc2c1)C(=N)Nc1ccc2ccccc2c1)C(=N)Nc1ccc2ccccc2c1)Nc1ccc2ccccc2c1` as the compound, how does the CC50 (MDA-MB-231) read?
A: 20 µM

Q: What about the IC50 [10] of the same compound?
A: 0.3 µM

Q: With `N=C(NCCCN(CCCCN(CCCNC(=N)Nc1cccc2ccccc12)C(=N)Nc1cccc2ccccc12)C(=N)Nc1cccc2ccccc12)Nc1cccc2ccccc12` as the compound, how does the CC50 (MDA-MB-231) read?
A: 7.3 µM

Q: What about the IC50 [10] of the same compound?
A: 0.38 µM

Q: Which Activity [2] does the source give for `N=C(NCCCNCCCCNCCCNC(=N)Nc1ccc2ccccc2c1)Nc1ccc2ccccc2c1` here?
A: inactive

Q: What about the inhibition [3] of the same compound?
A: Active

Q: What about the CC50 (MDA-MB-231) of the same compound?
A: 17 µM

Q: What about the IC50 [10] of the same compound?
A: 0.11 µM

Q: Which inhibition [3] does the source give for `N=C(NCCCNCCCCNCCCNC(=N)Nc1cccc2ccccc12)Nc1cccc2ccccc12` here?
A: Active

Q: And the CC50 (MDA-MB-231)?
A: 300 µM

Q: And the IC50 [10]?
A: 0.18 µM
